ChEMBL document CHEMBL1156859, “Novel bis-2,2,6,6-tetramethylpiperidine (bis-TMP) and bis-mecamylamine antagonists at neuronal nicotinic receptors mediating nicotine-evoked dopamine release” (Bioorg Med Chem Lett, 2010)

What was measured:
Format in all cases: functional
[1] = Antagonist activity at nicotinic acetylcholine receptor in rat striatal slices assessed as inhibition of S-(-)-nicotine-induced [3H]dopamine release
Method in brief: (§1)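 Superfused rat striatal slices were stimulated with 10 μM S-(−)-nicotine, with analog present across 1 nM to 10 μM. Evoked [3H]DA overflow was expressed as a percent of tissue [3H] content and compared with nicotine alone. IC50 and Imax came from iterative nonlinear least-squares curve fitting, using 4-6 independent experiments.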

[2] = Antagonist activity at nicotinic acetylcholine receptor in rat striatal slices assessed as inhibition of S-(-)-nicotine-induced [3H]dopamine release at 100 nM relative to control
Method in brief: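 Probe assay on superfused rat striatal slices: 100 nM analog against 10 μM S-(−)-nicotine-evoked [3H]DA release. Inhibition is expressed as a percentage of the nicotine response without analog, i.e. the fractional release evoked under control conditions. Each value comes from at least 3 independent experiments, each in duplicate (n = 3 rats/analog).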

[3] = Antagonist activity at nicotinic acetylcholine receptor in rat striatal slices assessed as inhibition of S-(-)-nicotine-induced [3H]dopamine release relative to control; method in brief: as §1

| IC50 [1] [nM] | Compound | inhibition at 0.1 µM [2] [%] | Imax [3] [%] |
| --- | --- | --- | --- |
| 107 | CN(CCCC#Cc1cc(C#CCCCN(C)[C@@]2(C)[C@@H]3CC[C@@H](C3)C2(C)C)cc(C#CCCCN(C)[C@@]2(C)[C@@H]3CC[C@@H](C3)C2(C)C)c1)[C@@]1(C)[C@@H]2CC[C@@H](C2)C1(C)C | 73 | 62 |
| 2.2 | CC1(C)CCCC(C)(C)N1CCCCCCCCCCCCCN1C(C)(C)CCCC1(C)C | 56 | 87 |
| 319 | CN(CCCCCCCCCCCN(C)[C@@]1(C)[C@@H]2CC[C@@H](C2)C1(C)C)[C@@]1(C)[C@@H]2CC[C@@H](C2)C1(C)C | 35 | 90 |
| – | CC1(C)CCCC(C)(C)N1CCCCCCCCCCCCN1C(C)(C)CCCC1(C)C | 36 | – |
| – | CC1(C)CCCC(C)(C)N1CCCCCCCCCCCN1C(C)(C)CCCC1(C)C | 22 | – |
| – | CC1(C)CCCC(C)(C)N1CCCCCCCCN1C(C)(C)CCCC1(C)C | 18 | – |
| – | CC1(C)CCCC(C)(C)N1CCCCCCCCCCN1C(C)(C)CCCC1(C)C | 5 | – |
| 46 | CN(CCCCCCCCCCCCCN(C)[C@@]1(C)[C@@H]2CC[C@@H](C2)C1(C)C)[C@@]1(C)[C@@H]2CC[C@@H](C2)C1(C)C | 52 | 83 |

| Compound | IC50 [1] [nM] | inhibition at 0.1 µM [2] [%] | Imax [3] [%] |
| --- | --- | --- | --- |
| Cc1ccc[n+](CCCC#Cc2cc(C#CCCC[n+]3cccc(C)c3)cc(C#CCCC[n+]3cccc(C)c3)c2)c1.[Br-].[Br-].[Br-] | 0.2 | 40 | 67 |
| Cc1ccc[n+](CCCCCCCCCCCC[n+]2cccc(C)c2)c1.[Br-].[Br-] | 2 | – | 78 |
